# Reference: the RNAGym collection of RNA variant scans (doi:10.1126/science.aae0568)
# Variants at the floor of the assay were thinned out.
# B1: tRNA (parent)
# chain: GUUCCGUUGGCGUAAUGGUAACGCGUCUCCCUCCUAAGGAGAAGACUGCGGGUUCGAGUCCCGUACGGAACG
# Variants of: B1
# Assay: yeast fitness relative to wild type (ratio to wild type); higher = fitter; tRNA-Arg(CCU), competitive growth, 37 C, YPD
# In short: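 Amplicons of the tRNA-Arg(CCU) gene were sequenced, 100-nucleotide paired-end, from the start population and from each end population of a pooled yeast competition. The competition, in six parallel replicates, lasted 24 hours in YPD at 37°C. Fitness relative to wild type was calculated from changes in genotype frequencies. Genotypes had to have ≥ 100 starting reads, and estimates < 0.5 were set to 0.5.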
row,Variant,yeast fitness
1,A40G G48A,1.01
2,C24A U32A G50C,≤ 0.5
3,A42G C61U,0.853
4,G10C A14U U32C C62U,≤ 0.5
5,U8G G10C A20G,≤ 0.5
6,G10C A36U U64C C66U A70C,≤ 0.5
7,C11G A21G A40G G58A C62G,≤ 0.5
8,U7A A36C A57C,≤ 0.5
9,U2A A14U G41C,≤ 0.5
10,C24U C33G C34U A57U,0.583
11,U3C C55U C61A,≤ 0.5
12,C4U C31U A40U A69U,0.625
13,U19C G38C G44C C46A A70G,0.574
14,C11U U26C U47A G50A,≤ 0.5
15,U2A A20C C33A C55U,≤ 0.5
16,C27G A36G G68A,≤ 0.5
17,C4G G9A U32C C33U,≤ 0.5
18,C29U A43C G51A,≤ 0.5
19,U3A C4G G6A U26G C66U,≤ 0.5
20,G51A A65U A69C,≤ 0.5
21,U8C A15C C27U A45C,≤ 0.5
22,C4A G6A C11A C22U C29U C55A G68U,≤ 0.5
23,G6A A15C A20G,≤ 0.5
24,C4U G44A U47C G56A,≤ 0.5

row,Variant,yeast fitness
1,G10A A40G,0.79
2,C22A C66G,0.714
3,C22G C24G U32A C66U,≤ 0.5
4,U47A C62A,0.683
5,U3C G38C,0.813
6,G6A C11U A69U,0.707
7,C5A C34G C49G A65G,≤ 0.5
8,G12C A20C G50A C60U,0.56
9,G9A G25C C30U G51C G58U,≤ 0.5
10,C27G C33G G41A,≤ 0.5
11,G44A C55U U64A A69C,≤ 0.5
12,C5A C49G,0.704
13,C5U A15U G17A C46G G63C C66A,≤ 0.5
14,U3A C5A G6C C11U A15G U16A U26G C60G C61U,≤ 0.5
15,U32G A42C,0.62
16,U26G U47A,0.811
17,C29U C34G A43U C62U A65U A69C,≤ 0.5
18,C46U A69C,0.976
19,U2C G18A U28C A42C G56C A65C,0.61
20,C34G G52A A65U,≤ 0.5
21,G18A A43G A65C,0.595
22,C4U A42G C66A,≤ 0.5
23,A14G C22G A70U,0.774
24,U26G G52A G68U,≤ 0.5

row,Variant,yeast fitness
1,U13A C33A A36U A70C,0.518
2,U19C C31A G50U C62G,≤ 0.5
3,U3G C62G,0.739
4,U59C A65C,0.837
5,G17A C31G G48A,≤ 0.5
6,C30G A42C,0.631
7,C24G A42C C66U,≤ 0.5
8,C5U C11G A15U U32A U35G,0.562
9,C24A C49U,0.614
10,G23C G56C,≤ 0.5
11,C34A G68U,0.647
12,A20C C31G,0.744
13,C5U G9C G23A G50A A65U,≤ 0.5
14,G41A G63C,0.715
15,U7C C30U C66G,≤ 0.5
16,C24U G51C G68A,≤ 0.5
17,U7C G25A C55A,≤ 0.5
18,A14U U47A G56A,≤ 0.5
19,A14G U28C G67U A69C,≤ 0.5
20,U2G U19G,1.24
21,U3A A21C C33U U35A G51C G68C A70U,0.564
22,C24G A37U U47A,≤ 0.5
23,C27U U28C C62U,0.625
24,C4A C22G C33U A40U U59A,≤ 0.5

row,Variant,yeast fitness
1,A15U C27G C49A,0.518
2,U13G U26G C33G U47A,0.602
3,G68A A69C,0.766
4,A43U G48A C61G,≤ 0.5
5,U7A U13A A21U A45U,0.649
6,A14G G23A U54G,≤ 0.5
7,U3C G51A A69C,0.602
8,C5G A14C G25A U32C G41C G50A C61G,≤ 0.5
9,C5U C46G,0.93
10,C4G U16C,0.806
11,C5U C22U C33U G68C A69U,≤ 0.5
12,C22A C46U,1.1
13,C11U A15U U26C C49A,≤ 0.5
14,U3G U8C G50C G68C,≤ 0.5
15,C22A G23C C27U,≤ 0.5
16,U3A G12C G52A A65U,≤ 0.5
17,C31U C46A A70C,0.771
18,U32G C61A,0.535
19,G18A G41C A42C C49U,0.522
20,G18C G48A C66U,0.545
21,G18C G23C G39A,≤ 0.5
22,U19A A20G G56A,0.956
23,G18A C30G,≤ 0.5
24,G6C U8A G58C C61A,≤ 0.5

row,Variant,yeast fitness
1,U3A G12C,0.635
2,C11G U26A U53A,≤ 0.5
3,U28A C49G A57G,≤ 0.5
4,A14C C22G,0.701
5,U3C G56A C60A,0.568
6,U8A C11U U19C C46A C66U,0.578
7,U7A G9A U13A G48A U54G C61A,≤ 0.5
8,C11G U28C G39A C60A G67A,≤ 0.5
9,A14U C30A C46U C62A,≤ 0.5
10,A21U C27G C33G A69U,≤ 0.5
11,U26A C30G A37C A69C,≤ 0.5
12,C29A C55U G63C,≤ 0.5
13,C29G U32C A70C,0.555
14,U8G G10C A20G U59C G67A,≤ 0.5
15,C33G U53A,0.65
16,C5U G41A C55G C66U,≤ 0.5
17,U2A C11G U35G U47A G48A A65U,≤ 0.5
18,G9C C31G U54A G67C A69U,≤ 0.5
19,C31U G48A C61A,0.532
20,C27A U35C U64A,≤ 0.5
21,A14C C33A G41U C49U C66U,≤ 0.5
22,C5G G6C A15G C62U A65C,0.6
23,U3C A21U,0.642
24,C49U U59C C62G,0.503

row,Variant,yeast fitness
1,A57G C62U,0.781
2,C11U C66A,0.65
3,U2C G67U,0.81
4,G9C C61U C66G,≤ 0.5
5,C27A A36G A57G,≤ 0.5
6,G6A G17A A69U,0.551
7,A14C G18C C29U A65C,≤ 0.5
8,G9C C11A A40C,0.671
9,C31A C49G G56C A70U,≤ 0.5
10,G17A A20C C24U,0.562
11,A36G U54A,0.691
12,U19A U26C C49G C66G,≤ 0.5
13,G10C G18A C22U,0.633
14,C11G A21G G50A U64A,≤ 0.5
15,G18C C30U C31G G50A,≤ 0.5
16,C5G A69C A70U,0.765
17,U2G C60U,0.782
18,U3C G23C,0.695
19,G10C A21G,0.633
20,G9A U13A,1.03
21,C11A U19G A36G U54C C66U A69C,≤ 0.5
22,G6C U16A G18C C22G,0.615
23,G9C A36C C49G A65G,0.681
24,C22G A42C,0.635

row,Variant,yeast fitness
1,C4U C46U C49G U59C,≤ 0.5
2,C5U C30A A42U A69C,≤ 0.5
3,C11U A40U C46A,0.74
4,G17A C31U U54G,0.639
5,C5G A43C G52C,≤ 0.5
6,C11U G18A G41C,≤ 0.5
7,G23C C24G U32G A42C G44A G51C C60U,≤ 0.5
8,C31A C33G A45G G48A,≤ 0.5
9,A15G A20G C31U,0.59
10,C33U C55U,0.586
11,C4U U13A G23A C24A A36U G39C C62A U64A,≤ 0.5
12,G10A A20C G38A G41A,≤ 0.5
13,G6C U47A,0.818
14,G17A C22A A36G A45C C46U,≤ 0.5
15,U2A G25C A70G,0.568
16,U47A C55G C66G,0.639
17,G6A U47G,0.594
18,C11A C33G A43C G68A,0.61
19,C27U U28G A42U,0.535
20,C34U A57U,≤ 0.5
21,C5U C30U A37C U54A,≤ 0.5
22,A14G U54A A69U,≤ 0.5
23,U16A U19C,1.03
